Reference: ChEMBL document CHEMBL1144682, “Glycosyl and polyalcoholic prodrugs of lonidamine” (Bioorg Med Chem Lett, 2008)
Values after ≈ are worked out from the molar mass of the structure shown. Active and inactive are the calls of the source. The rule behind the calls is not given here.

Assays:
[1] = Partition coefficient, log P of the compound; type: physicochemical; settings: octanol/water
[2] = Solubility in water; type: physicochemical; settings: for solubility: water
[3] = Chemical stability assessed as half life of hydrolysis at pH 1.3; type: physicochemical; settings: buffer
Summary of the method: (§1)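 Non-enzymatic chemical hydrolysis of the prodrugs in buffer at pH 1.3 (simulated gastric conditions) and in phosphate buffer at pH 7.4, at 37 °C. Followed for up to 120 h. First-order kinetic plots gave Kobs and t1/2. Values are means of three experiments with SEM.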

[4] = Chemical stability assessed as half life of hydrolysis at pH 7.4; type: physicochemical; settings: buffer; summary of the method: as §1
[5] = Stability in human plasma assessed as half life of hydrolysis; type: ADME, cell-free
Summary of the method: (§2)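 Enzymatic hydrolysis in 80% rat plasma or 80% human plasma at 37 °C. t1/2 taken from first-order kinetic plots. Values are means of three experiments with SEM.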

[6] = Stability in rat plasma assessed as half life of hydrolysis; type: ADME, cell-free; summary of the method: as §2
[7] = Cell cycle arrest in human SKOV cells assessed as decrease in S phase accumulation at 150 uM after 12 hrs by flow cytometry; type: functional, cell-based
Summary of the method: (§3)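 SK-OV ovarian carcinoma cells exposed for 12 h to drug at 50 or 150 μM with 0.01% DMSO present. Cells stained with propidium iodide and analysed by flow cytometry for G1, S and G2 distribution. Values are means ± SEM of three independent experiments.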

[8] = Cell cycle arrest in human SKOV cells assessed as accumulation at G1 phase at 150 uM after 12 hrs by flow cytometry; type: functional, cell-based; summary of the method: as §3
[9] = Cytotoxicity against human SKOV cells at 300 uM after 12 hrs; type: functional
Summary of the method: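 SK-OV ovarian carcinoma cells treated for 12 h at 50, 150 or 300 μM drug with 0.01% DMSO present. Cell viability read out as % inhibition.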

[10] = Cell cycle arrest in human SKOV cells assessed as decrease in S phase accumulation at 50 uM after 12 hrs by flow cytometry; type: functional, cell-based; summary of the method: as §3
PC-3 = assay: Growth inhibition of human PC3 cells by SRB assay; type: functional
Summary of the method: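 Human PC-3 prostate cancer cells tested by sulforhodamine B assay following the NCI protocol. Concentrations went up to 100 μM, and GI50 was derived.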

## O=C(OCC(O)CO)c1nn(Cc2cc(Cl)cc(Cl)c2)c2ccccc12 (stereo not given)
[1]
  logP: 3.96
[2]
  solubility: 0.00051 mg/mL (≈ 1.29 µM)

## O=C(O[C@@H]1[C@@H](O)[C@H](O)O[C@H](CO)[C@H]1O)c1nn(Cc2cc(Cl)cc(Cl)c2)c2ccccc12
[1]
  logP: 2.19
[3]
  half-life: > 120 h
[4]
  half-life: 44.1 h
[5]
  half-life: 0.711 h
[2]
  solubility: 0.118 mg/mL (≈ 245 µM)
[6]
  half-life: 0.534 h

## O=C(OC[C@H]1OC(O)[C@H](O)[C@@H](O)[C@H]1O)c1nn(Cc2cc(Cl)cc(Cl)c2)c2ccccc12 (stereo not given in full)
[1]
  logP: 2.54
[7]
  Activity: Active
[8]
  Activity: Active
[3]
  half-life: > 120 h
[9]
  inhibition at 300 µM: 60%
[10]
  Activity: Active
[4]
  half-life: 114 h
[5]
  half-life: 2.06 h
[2]
  solubility: 0.0843 mg/mL (≈ 174 µM)
[6]
  half-life: 0.995 h
PC-3
  GI50: 3.16 µM

## O=C(OC[C@@H](O)[C@H](O)COC(=O)c1nn(Cc2cc(Cl)cc(Cl)c2)c2ccccc12)c1nn(Cc2cc(Cl)cc(Cl)c2)c2ccccc12
[2]; buffer
  Activity: Not Active

## O=C(OC[C@@H](O)[C@H](O)CO)c1nn(Cc2cc(Cl)cc(Cl)c2)c2ccccc12
[1]
  logP: 3.04
[2]
  solubility: 0.0012 mg/mL (≈ 2.82 µM)

## O=C(O[C@@H]([C@H](O)[C@H](O)CO)[C@H](O)CO)c1nn(Cc2cc(Cl)cc(Cl)c2)c2ccccc12
[1]
  logP: 2.55
[3]
  half-life: > 120 h
[9]
  inhibition at 300 µM: 30%
[4]
  half-life: 80.7 h
[5]
  half-life: 6 h
[2]
  solubility: 0.137 mg/mL (≈ 283 µM)
[6]
  half-life: 2.17 h
PC-3
  GI50: 3.16 µM

## O=C(OC[C@H]1O[C@@H](O)[C@H](O)[C@H]1O)c1nn(Cc2cc(Cl)cc(Cl)c2)c2ccccc12
[1]
  logP: 3.4
[2]
  solubility: 0.0013 mg/mL (≈ 2.87 µM)

## O=C(O)c1nn(Cc2ccc(Cl)cc2Cl)c2ccccc12 [LONIDAMINE]
[1]
  logP: 1.3
[2]
  solubility: 0.017 mg/mL (≈ 52.9 µM)
PC-3
  Activity: inactive
